# Data taken from ChEMBL document CHEMBL1141375, “Synthesis and cell-based activity of a potent and selective protein tyrosine phosphatase 1B inhibitor prodrug” (J Med Chem, 2007).
# How the values were obtained:
# Assay type in all cases: functional, cell-based
# [1] = target: Insulin receptor (Homo sapiens) (UniProt P06213); test: Increase in insulin-induced ERK phosphorylation in human HepG2 cells after 1 hr at 100 nM
# Outline: (§1)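 HepG2 (MEM, 2 mM L-glutamine, 1 mM pyruvate, 10% FBS, 5% CO2) grown to 60-80% confluence, serum-starved 5 h, exposed 1 h to prodrug (0, 5, 20, 100 nM), then 100 nM insulin or none for 5 min. Lysates run on SDS-PAGE, blotted with anti-phospho-IRβ (pY1162/1163) and anti-phospho-ERK1/2, β-actin loading control; bands quantified densitometrically as fold over insulin-only.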
# [2] = target: Insulin receptor (Homo sapiens) (UniProt P06213); test: Increase in insulin-induced ERK phosphorylation in human HepG2 cells after 1 hr at 20 nM; outline: as §1
# [3] = target: Insulin receptor (Homo sapiens) (UniProt P06213); test: Increase in insulin-induced IRbeta phosphorylation in HepG2 cells after 20 mins at 20 nM
# Outline: (§2)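 Time course in subconfluent HepG2 cells. Preincubation with 20 nM prodrug for various periods (5, 20, 60 min), then 5 min with or without 100 nM insulin. Lysates resolved by SDS-PAGE, transferred to nitrocellulose and probed for phospho-IRβ and phospho-ERK1/2. Result expressed as increase in insulin-induced phosphorylation.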
# [4] = target: Insulin receptor (Homo sapiens) (UniProt P06213); test: Increase in insulin-induced IRbeta phosphorylation in human HepG2 cells after 1 hr at 100 nM; outline: as §1
# [5] = target: Insulin receptor (Homo sapiens) (UniProt P06213); test: Increase in insulin-induced IRbeta phosphorylation in HepG2 cells after 60 mins at 20 nM; outline: as §2
# [6] = target: Insulin receptor (Homo sapiens) (UniProt P06213); test: Increase in insulin-induced IRbeta phosphorylation in HepG2 cells after 2 hrs at 20 nM
# [7] = target: Insulin receptor (Homo sapiens) (UniProt P06213); test: Increase in insulin-induced ERK phosphorylation in HepG2 cells after 60 mins at 20 nM; outline: as §2
# [8] = target: Insulin receptor (Homo sapiens) (UniProt P06213); test: Increase in insulin-induced IRbeta phosphorylation in HepG2 cells after 5 mins at 20 nM; outline: as §2
# [9] = target: Insulin receptor (Homo sapiens) (UniProt P06213); test: Increase in insulin-induced IRbeta phosphorylation in human HepG2 cells after 1 hr at 20 nM; outline: as §1
# [10] = target: Insulin receptor (Homo sapiens) (UniProt P06213); test: Increase in insulin-induced ERK phosphorylation in HepG2 cells after 20 mins at 20 nM
# Insulin receptor (Homo sapiens), sequence (P06213 28-758 limits assumed): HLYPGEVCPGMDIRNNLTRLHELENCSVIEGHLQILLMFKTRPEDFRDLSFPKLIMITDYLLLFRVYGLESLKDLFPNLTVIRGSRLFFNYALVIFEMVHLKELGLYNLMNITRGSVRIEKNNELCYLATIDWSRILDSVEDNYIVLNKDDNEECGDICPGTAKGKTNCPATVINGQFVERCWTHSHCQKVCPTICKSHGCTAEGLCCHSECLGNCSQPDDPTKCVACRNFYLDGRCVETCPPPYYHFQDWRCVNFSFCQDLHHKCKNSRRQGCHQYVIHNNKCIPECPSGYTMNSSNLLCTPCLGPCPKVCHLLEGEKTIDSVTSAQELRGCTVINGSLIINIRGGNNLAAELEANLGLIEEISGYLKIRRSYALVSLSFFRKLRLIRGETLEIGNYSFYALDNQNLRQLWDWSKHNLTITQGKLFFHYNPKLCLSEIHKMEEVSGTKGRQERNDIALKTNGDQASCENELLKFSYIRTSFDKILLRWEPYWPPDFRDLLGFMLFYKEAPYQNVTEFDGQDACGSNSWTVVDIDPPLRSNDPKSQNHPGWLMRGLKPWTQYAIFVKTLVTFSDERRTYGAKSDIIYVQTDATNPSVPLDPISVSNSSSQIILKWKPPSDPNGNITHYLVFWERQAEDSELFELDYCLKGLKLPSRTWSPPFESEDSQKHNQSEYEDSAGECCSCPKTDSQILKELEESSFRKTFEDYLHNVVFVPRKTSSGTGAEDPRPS
# Insulin receptor (Homo sapiens), sequence (P06213 763-1382 limits assumed): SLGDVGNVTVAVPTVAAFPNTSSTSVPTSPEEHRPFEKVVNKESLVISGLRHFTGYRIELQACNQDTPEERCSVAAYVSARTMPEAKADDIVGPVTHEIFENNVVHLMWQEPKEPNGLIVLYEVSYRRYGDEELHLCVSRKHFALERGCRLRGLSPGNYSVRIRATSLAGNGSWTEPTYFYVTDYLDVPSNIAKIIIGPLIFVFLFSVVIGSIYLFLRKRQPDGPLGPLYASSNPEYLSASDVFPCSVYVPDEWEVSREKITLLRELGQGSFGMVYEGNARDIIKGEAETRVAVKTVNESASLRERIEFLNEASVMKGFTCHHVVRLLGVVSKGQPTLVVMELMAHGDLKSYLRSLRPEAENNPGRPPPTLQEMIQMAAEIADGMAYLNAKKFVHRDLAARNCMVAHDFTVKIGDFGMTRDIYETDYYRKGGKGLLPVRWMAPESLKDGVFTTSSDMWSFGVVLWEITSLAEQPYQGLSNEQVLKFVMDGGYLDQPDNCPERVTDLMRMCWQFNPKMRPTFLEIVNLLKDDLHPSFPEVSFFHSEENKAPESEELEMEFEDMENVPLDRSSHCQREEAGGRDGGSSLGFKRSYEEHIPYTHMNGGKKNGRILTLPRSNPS
smiles,measurement,setting,value
CN(CCCCCl)P(=O)(OCc1ccc([N+](=O)[O-])o1)C(F)(F)c1ccc(CC(=O)N[C@@H](CC(=O)O)C(=O)N[C@@H](Cc2ccc(C(F)(F)P(=O)(OCc3ccc([N+](=O)[O-])o3)N(C)CCCCCl)cc2)C(N)=O)cc1 (stereo not given in full),Activity,[1],1.6
same,Activity,[2],1.3
same,Activity,[3],1.7
same,Activity,[4],2.1
same,Activity,[5],2
same,Activity,[6],2.1
same,Activity,[7],50%
same,Activity,[8],35%
same,Activity,[9],1.9
same,Activity,[10],25%
